Eleven compounds from ChEMBL document CHEMBL1144943, “New amide-bearing benzolactam-based protein kinase C modulators induce enhanced secretion of the amyloid precursor protein metabolite sAPPalpha” (J Med Chem, 2003) can be followed below.

Experiment [1] is filed under the species Mus musculus. As to the kind of experiment: Compound was evaluated for induction of hyperplasia after four applications at dose 10 (micro/application); 1-3. The class given is functional.
The species named for experiment [2] is Mus musculus. Kind of experiment: Compound was evaluated for induction of hyperplasia after single application at dose 3 (micro/application); 1-2. The class given is functional.
Experiment [3] is filed under the species Mus musculus. As to the kind of experiment: Compound was evaluated for induction of hyperplasia after four applications at dose 3 (micro/application); 1-2. It counts as functional.
The species named for experiment [4] is Mus musculus. Kind of experiment: Compound was evaluated for induction of hyperplasia after single application at dose 1 (micro/application); 1-2. The class given is functional.
Experiment [5] has as its target Protein kinase C alpha type (Homo sapiens, UniProt P17252). As to the kind of experiment: Displacement of PDBU from recombinant Protein kinase C alpha with phosphatidylserine.
A further experiment concerns AG06848 cell line. Kind of experiment: Ability to enhance […] secretion using human fibroblast AG06848 cell line at 1 uM concentration. The class given is functional. Further details: unit not given here. The method, boiled down: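 AD-patient fibroblasts (AG06848) grown to confluence (about 4–5 days), switched to serum-free DMEM for 2 h, then exposed to 1 μM compound for 3 h with DMSO (below 1%) as solvent control. sAPPα in conditioned medium measured by SDS-PAGE immunoblot with antibody 6E10, loading corrected for total cell protein. Densitometry expressed relative to DMSO-treated cells; 3–6 independent experiments.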

The species entered for experiment [6] is Mus musculus. Kind of experiment: Compound was evaluated for induction of hyperplasia after single application at dose 10 (micro/application); 1-2. The class given is functional.
The species named for experiment [7] is Mus musculus. As to the kind of experiment: Compound was evaluated for induction of hyperplasia after four applications at dose 1 (micro/application); 1-2. The class given is functional.
The species named for experiment [8] is Mus musculus. Kind of experiment: Compound was evaluated for induction of hyperplasia after four application at dose 3 (micro/application). It counts as functional.
The species named for experiment [9] is Mus musculus. As to the kind of experiment: Compound was evaluated for induction of hyperplasia after single application at dose 30 (micro/application). It counts as functional.
The species named for experiment [10] is Mus musculus. Kind of experiment: Compound was evaluated for induction of hyperplasia after four application at dose 300 (micro/application). It counts as functional.
Experiment [11] is filed under the species Mus musculus. Kind of experiment: Compound was evaluated for induction of hyperplasia after single application at dose 300 (micro/application). The class given is functional.
The species entered for experiment [12] is Mus musculus. Kind of experiment: Compound was evaluated for induction of hyperplasia after single application at dose 3 (micro/application). It counts as functional.
The species entered for experiment [13] is Mus musculus. Kind of experiment: Compound was evaluated for induction of hyperplasia after single application at dose 100 (micro/application). It counts as functional.
For experiment [14], the species on record is Mus musculus. Kind of experiment: Compound was evaluated for induction of hyperplasia after four application at dose 30 (micro/application). It counts as functional.
Experiment [15] is filed under the species Mus musculus. As to the kind of experiment: Compound was evaluated for induction of hyperplasia after four application at dose 10 (micro/application). It counts as functional.
For experiment [16], the species on record is Mus musculus. As to the kind of experiment: Compound was evaluated for induction of hyperplasia after single application at dose 10 (micro/application). The class given is functional.
For experiment [17], the species on record is Mus musculus. As to the kind of experiment: Compound was evaluated for induction of hyperplasia after four application at dose 100 (micro/application). The class given is functional.

As for `CC(C)[C@H]1C(=O)N[C@H](CO)Cc2cc(NC(=O)CCCCc3ccc(C(F)(F)F)cc3)ccc2N1C`, the Epidermal thickness in the experiment listed under Mus musculus [1], in the experiment listed under Mus musculus [2], in the experiment listed under Mus musculus [3], in the experiment filed under Mus musculus [4], in the experiment listed under Mus musculus [6] and in the experiment filed under Mus musculus [7] was 1 in each case. Besides, the Ki in [5] was 12.5 nM. Also, the Activity in the experiment on AG06848 cell line worked out at 30.

In the case of `CC(C)[C@H]1C(=O)N[C@H](CO)Cc2cc(NC(=O)CCCCc3ccc(CCC(F)(F)C(F)(F)C(F)(F)C(F)(F)C(F)(F)C(F)(F)F)cc3)ccc2N1C`, the Ki in [5] was determined as 9.2 nM. For the same compound, the Activity with AG06848 cell line was determined as 20.

As to `CC(C)[C@H]1C(=O)N[C@H](CO)Cc2cc(NC(=O)/C=C/C=C/c3ccc(/C=C/C(F)(F)C(F)(F)C(F)(F)C(F)(F)C(F)(F)C(F)(F)F)cc3)ccc2N1C`, the Ki in experiment [5] came to 11.2 nM. In addition, the Activity in the experiment on AG06848 cell line was found to be 10.

Turning to `CC(C)[C@H]1C(=O)N[C@H](CO)Cc2cc(NC(=O)/C=C/C=C/c3cc(C(F)(F)F)cc(C(F)(F)F)c3)ccc2N1C`, the inhibition constant Ki in [5] is 5.6 nM. For the same compound, the Activity in the experiment on AG06848 cell line is 20.

For `CC(C)[C@H]1C(=O)N[C@H](CO)Cc2cc(NC(=O)/C=C/C=C/c3ccc(C(F)(F)F)cc3)ccc2N1C`, the Epidermal thickness in the experiment filed under Mus musculus [8] was 1; in the experiment listed under Mus musculus [9], 1; in the experiment filed under Mus musculus [10], 3; in the experiment filed under Mus musculus [11] it was 2; in the experiment listed under Mus musculus [12], 1; in the experiment filed under Mus musculus [13], 1. In addition, the Epidermal thickness in the experiment filed under Mus musculus [14] worked out at 1; in the experiment listed under Mus musculus [15], 1; in the experiment listed under Mus musculus [16] it was 1; in the experiment listed under Mus musculus [17], 2. In addition, the Ki in experiment [5] was 11.9 nM. In addition, in the experiment on AG06848 cell line, the Activity was determined as 40.

On to `CC(C)[C@H]1C(=O)N[C@H](CO)Cc2cc(NC(=O)/C=C/C=C/c3ccccc3)ccc2N1C`, for which, in [5], the Ki turned out to be 15.8 nM. Moreover, the Activity in the experiment with AG06848 cell line amounted to 20.

With `CC(C)[C@H]1C(=O)N[C@H](CO)Cc2cc(NC(=O)CCCCc3cc(C(F)(F)F)cc(C(F)(F)F)c3)ccc2N1C`, the inhibition constant (Ki) in [5] was found to be 7.8 nM. For the same compound, the Activity in the experiment with AG06848 cell line came to 0.

Take `CC(C)[C@H]1C(=O)N[C@H](CO)Cc2cc(NC(=O)CCCCc3ccccc3)ccc2N1C`: the Ki in experiment [5] was found to be 34.2 nM. The Activity with AG06848 cell line is listed as 30.

Turning to `CCCCCC(=O)Nc1ccc2c(c1)C[C@@H](CO)NC(=O)[C@H](C(C)C)N2C`, the Activity in the experiment on AG06848 cell line is 30.

For the compound `C/C=C/C=C/C(=O)Nc1ccc2c(c1)C[C@@H](CO)NC(=O)[C@H](C(C)C)N2C`, in [5], the Ki came out at 1970 nM. Moreover, the Activity in the experiment on AG06848 cell line worked out at 10.

`CCCCCCCCC#Cc1ccc2c(c1)C[C@@H](CO)NC(=O)[C@H](C(C)C)N2C`: in the experiment on AG06848 cell line, the Activity is reported as 0.

In general, Ki refers to the equilibrium dissociation constant of an inhibitor or competing ligand from its target.
